Measured values published in ChEMBL document CHEMBL4376859, “Prodrugs for nitroreductase-based cancer therapy-3: Antitumor activity of the novel dinitroaniline prodrugs/Ssap-NtrB enzyme suicide gene system: Synthesis, in vitro and in silico evaluation in prostate cancer” (Eur J Med Chem, 2020).
Calls of active or inactive are those of the source. The rule behind the calls is not given here.

Experiments:
PC-3 [1] = assay: Cytotoxicity against human PC3 cells […] Staphylococcus saprophyticus nitroreductase NtrB assessed as reduction in cell viability in presence of NADH as cofactor after 48 hrs by SRB assay; assay type: functional, cell-based; conditions: PC-3, 48 h
How it was run: (§1)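 Compounds were reduced outside the cells by purified His-tag (Ni column) Ssap-NtrB. The reaction mix held 600 µM NADH and compound (150, 39, 9 µM, or 180, 18, 1.8 nM) and was applied to PC-3 cells. Controls were compound alone in 25 mM Tris/HCl pH 7.5, and enzyme alone at 31 µg/mL. After 48 h, SRB absorbance was read at 492 nm and converted to % viability.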

PC-3 [2] = assay: Cytotoxicity against human PC3 cells assessed as cell viability at 9 to 150 uM after 24 hrs by MTT assay relative to control; assay type: functional
How it was run: (§2)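 Hep3B hepatoma, PC-3 prostate cancer and HUVEC (healthy control) cells were exposed to nitro compounds at 150, 75, 38, 19 and 9 µM for 24 h and 48 h. Viability was read by MTT assay, and IC50 values were derived from the growth inhibition curves.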

Putative nitroreductase [3] = target: T1, Putative nitroreductase (Staphylococcus saprophyticus subsp. saprophyticus (strain ATCC 15305 / DSM20229 / NCIMB 8711 / NCTC 7292 / S-41), UniProt Q4A0P1); assay: Substrate activity at Staphylococcus saprophyticus nitroreductase expressed in Escherichia coli BL21 (DE3) assessed as retention time by HPLC analysis; assay type: ADME
T1 sequence (Q4A0P1 whole entry): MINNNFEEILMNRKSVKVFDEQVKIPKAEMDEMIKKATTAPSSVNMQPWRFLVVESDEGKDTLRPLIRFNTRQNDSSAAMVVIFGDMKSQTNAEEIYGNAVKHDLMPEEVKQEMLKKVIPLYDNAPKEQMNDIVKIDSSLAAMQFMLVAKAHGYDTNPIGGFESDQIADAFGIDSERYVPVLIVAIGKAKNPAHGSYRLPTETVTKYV

Hep 3B2 [4] = assay: Cytotoxicity against human Hep3B cells assessed as cell viability at 9 to 150 uM after 48 hrs by MTT assay relative to control; assay type: functional; how it was run: as §2
[5] = Cytotoxicity against human HUVEC cells assessed as cell viability at 9 to 150 uM after 24 hrs by MTT assay relative to control; assay type: cell-based; conditions: read-out: Activity; how it was run: as §2
PC-3 [6] = assay: Cytotoxicity against human PC3 cells assessed as reduction in cell viability after 48 hrs by SRB assay; assay type: functional, cell-based; how it was run: as §1
PC-3 [7] = assay: Cytotoxicity against human PC3 cells assessed as cell viability at 9 to 150 uM after 48 hrs by MTT assay relative to control; assay type: functional; how it was run: as §2
PC-3 [8] = assay: Cytotoxicity against human PC3 cells […] Staphylococcus saprophyticus nitroreductase NtrB assessed as cell viability at 150 uM in presence of NADH as cofactor after 48 hrs by SRB assay relative to control; assay type: functional; conditions: PC-3, 48 h, read-out: Activity; how it was run: as §1
Hep 3B2 [9] = assay: Cytotoxicity against human Hep3B cells assessed as cell viability at 9 to 150 uM after 24 hrs by MTT assay relative to control; assay type: functional; how it was run: as §2
[10] = Cytotoxicity against human HUVEC cells assessed as cell viability at 9 to 150 uM after 48 hrs by MTT assay relative to control; assay type: cell-based; conditions: read-out: Activity; how it was run: as §2
Hep 3B2 [11] = assay: Cytotoxicity against human Hep3B cells assessed as cell viability after 24 hrs by MTT assay; assay type: functional, cell-based; how it was run: as §2
Putative nitroreductase [12] = target: T1, Putative nitroreductase; assay: Substrate activity at Staphylococcus saprophyticus nitroreductase NtrB assessed as Kcat/Km using NADH as cofactor in Tris-Cl buffer at pH 7.5 by HPLC analysis relative to CB1954/NfsB; assay type: ADME
Putative nitroreductase [13] = target: T1, Putative nitroreductase; assay: Substrate activity at Staphylococcus saprophyticus nitroreductase NtrB assessed as enzyme specific activity using NADH as cofactor in Tris-Cl buffer at pH 7.5 by HPLC analysis; assay type: ADME
Hep 3B2 [14] = assay: Cytotoxicity against human Hep3B cells assessed as cell viability after 48 hrs by MTT assay; assay type: functional, cell-based; how it was run: as §2
[15] = substrate: NC(=O)c1cc(N2CC2)c([N+](=O)[O-])cc1[N+](=O)[O-]; assay: Substrate activity at Bacillus amyloliquefaciens nitroreductase ywrO assessed as Km using NADPH as cofactor in sodium phosphate buffer at pH 7.5 by HPLC analysis; assay type: ADME
[16] = substrate: O=[N+]([O-])c1ccc(Nc2ccc3ccccc3c2)c([N+](=O)[O-])c1; assay: Substrate activity at Staphylococcus saprophyticus nitroreductase NtrB assessed as Km using NADPH as cofactor in Tris-Cl buffer at pH 7.5 by HPLC analysis; assay type: ADME
[17] = substrate: O=[N+]([O-])c1ccc(N2CCCCC2)c([N+](=O)[O-])c1; assay: (§3) Substrate activity at Staphylococcus saprophyticus nitroreductase NtrB assessed as Km using NADH as cofactor in Tris-Cl buffer at pH 7.5 by HPLC analysis; assay type: ADME
[18] = substrate: O=C(CC(F)(F)F)Nc1cc(N2CCOCC2)c([N+](=O)[O-])cc1[N+](=O)[O-]; assay: as §3; assay type: ADME
[19] = substrate: O=[N+]([O-])c1ccc(N2CCOCC2)c([N+](=O)[O-])c1; assay: as §3; assay type: ADME
[20] = substrate: O=[N+]([O-])c1cc([N+](=O)[O-])c(Nc2ccc(S(=O)(=O)O)cc2)cc1Nc1ccc(S(=O)(=O)O)cc1; assay: as §3; assay type: ADME
[21] = substrate: Nc1ccccc1Nc1ccc([N+](=O)[O-])cc1[N+](=O)[O-]; assay: as §3; assay type: ADME
[22] = substrate: CCC(=O)Nc1cc(N2CCOCC2)c([N+](=O)[O-])cc1[N+](=O)[O-]; assay: as §3; assay type: ADME

Molecule: O=[N+]([O-])c1ccc(NC2CCCCC2)c([N+](=O)[O-])c1
- IC50 (PC-3 [1]): > 150 µM
- Activity (PC-3 [2]): >80%
- Retention_time (Putative nitroreductase [3]): 20.58 min
- Activity (Hep 3B2 [4]): >80%
- viability at 24 h, up to 150 µM [5]: > 80%
- Activity (PC-3 [6]): inactive
- Activity (PC-3 [7]): >80%
- viability at 150 µM (PC-3 [8]): 50%
- Activity (Hep 3B2 [9]): >80%
- viability at 48 h, up to 150 µM [10]: > 80%

Molecule: CC(C)CC(=O)Nc1cc(N2CCOCC2)c([N+](=O)[O-])cc1[N+](=O)[O-]
- IC50 (Hep 3B2 [11]): 150 µM
- Retention_time (Putative nitroreductase [3]): 24.16 min
- Activity (Hep 3B2 [4]): 51 - 80%
- viability at 24 h, up to 150 µM [5]: 51 to 80%
- viability at 48 h, up to 150 µM [10]: 51 to 80%

Molecule: Nc1ccccc1Nc1ccc([N+](=O)[O-])cc1[N+](=O)[O-]
- IC50 (PC-3 [1]): 15 µM
- fold change (FC) (Putative nitroreductase [12]): 0.41
- Activity (PC-3 [2]): >80%
- Retention_time (Putative nitroreductase [3]): 16.85 min
- Activity (Hep 3B2 [4]): >80%
- viability at 24 h, up to 150 µM [5]: > 80%
- Activity (PC-3 [6]): inactive
- Activity (PC-3 [7]): >80%
- Activity (Hep 3B2 [9]): >80%
- viability at 48 h, up to 150 µM [10]: > 80%

Molecule: O=[N+]([O-])c1ccc(N2CCOCC2)c([N+](=O)[O-])c1
- IC50 (PC-3 [1]): > 150 µM
- fold change (FC) (Putative nitroreductase [12]): 1.25
- Activity (PC-3 [2]): >80%
- Retention_time (Putative nitroreductase [3]): 19.38 min
- Activity (Hep 3B2 [4]): 51 - 80%
- viability at 24 h, up to 150 µM [5]: > 80%
- Activity (PC-3 [6]): inactive
- Activity (PC-3 [7]): >80%
- viability at 150 µM (PC-3 [8]): 50%
- Activity (Hep 3B2 [9]): >80%
- viability at 48 h, up to 150 µM [10]: > 80%

Molecule: O=C(CC(F)(F)F)Nc1cc(N2CCOCC2)c([N+](=O)[O-])cc1[N+](=O)[O-]
- fold change (FC) (Putative nitroreductase [12]): 4.73
- Retention_time (Putative nitroreductase [3]): 21.8 min
- Activity (Hep 3B2 [4]): 51 - 80%
- viability at 24 h, up to 150 µM [5]: > 80%
- Activity (Hep 3B2 [9]): 51 - 80%
- Activity (Putative nitroreductase [13]): 0.99 U/mg
- viability at 48 h, up to 150 µM [10]: 51 to 80%

Molecule: CCC(=O)Nc1cc(N2CCOCC2)c([N+](=O)[O-])cc1[N+](=O)[O-]
- fold change (FC) (Putative nitroreductase [12]): 4.73
- IC50 (Hep 3B2 [11]): 90.7 µM
- Retention_time (Putative nitroreductase [3]): 20.95 min
- Activity (Hep 3B2 [4]): 51 - 80%
- viability at 24 h, up to 150 µM [5]: 51 to 80%
- viability at 48 h, up to 150 µM [10]: 51 to 80%

Molecule: O=[N+]([O-])c1ccc(N2CCCCC2)c([N+](=O)[O-])c1
- IC50 (Hep 3B2 [14]): 50.3 µM
- Activity (PC-3 [2]): >80%
- Retention_time (Putative nitroreductase [3]): 24.21 min
- viability at 24 h, up to 150 µM [5]: > 80%
- Activity (PC-3 [6]): inactive
- Activity (PC-3 [7]): >80%
- Activity (Hep 3B2 [9]): 51 - 80%
- Activity (Putative nitroreductase [13]): 0.49 U/mg
- viability at 48 h, up to 150 µM [10]: 51 to 80%

Molecule: COc1cccc(Nc2ccc([N+](=O)[O-])cc2[N+](=O)[O-])c1
- IC50 (PC-3 [1]): > 150 µM
- Activity (PC-3 [2]): >80%
- Retention_time (Putative nitroreductase [3]): 18.56 min
- Activity (Hep 3B2 [4]): >80%
- viability at 24 h, up to 150 µM [5]: > 80%
- Activity (PC-3 [6]): inactive
- Activity (PC-3 [7]): >80%
- viability at 150 µM (PC-3 [8]): 50%
- Activity (Hep 3B2 [9]): >80%
- viability at 48 h, up to 150 µM [10]: > 80%

B1: Nitroreductase (Bacillus amyloliquefaciens) (protein)
chain: MKVLVLAVHPDMENSAVNKAWAEELKKHDELTVRELYKEYPDGQIDAEKERQLCEQYDRIVFQFPLYWYSAPPLLKTWMDHVLSYGWAYGSKGKALHGKELMLAVSVGAGEDAYQAGGSNHFTLSELLRPFQAMANFTGMTYLPAFALYGVNGADATDIHDNAKRLAAYIKKSF
- Km [15]: 618 µM
- kcat [15]: 8.2 s⁻¹
- kcat/Km [15]: 13300 M⁻¹ s⁻¹

B2: Putative nitroreductase (Staphylococcus saprophyticus subsp. saprophyticus ATCC 15305 = NCTC 7292) (protein)
chain: T1 sequence (Q4A0P1 whole entry)
- Km [16]: 15.7 µM
- kcat [16]: 0.1 s⁻¹
- kcat/Km [16]: 8270 M⁻¹ s⁻¹
- Km [17]: 104 µM
- kcat [17]: 0.404 s⁻¹
- kcat/Km [17]: 3900 M⁻¹ s⁻¹
- Km [18]: 9.95 µM
- kcat [18]: 0.234 s⁻¹
- kcat/Km [18]: 26500 M⁻¹ s⁻¹
- Km [19]: 444 µM
- kcat [19]: 3.1 s⁻¹
- kcat/Km [19]: 6970 M⁻¹ s⁻¹
- Km [20]: 255 µM
- kcat [20]: 3.4 s⁻¹
- kcat/Km [20]: 13300 M⁻¹ s⁻¹
- Km [21]: 137 µM
- kcat [21]: 0.315 s⁻¹
- kcat/Km [21]: 2300 M⁻¹ s⁻¹
- Km [22]: 14 µM
- kcat [22]: 0.37 s⁻¹
- kcat/Km [22]: 26500 M⁻¹ s⁻¹
